Measurements: ChEMBL document CHEMBL1150813, “Triterpene saponins from Vietnamese ginseng (Panax vietnamensis) and their hepatocytoprotective activity” (J Nat Prod, 2001)

How the values were obtained:
Format in all cases: functional
Hepatocyte [1] = test: Hepatoprotective activity against D-galactosamine/TNFalpha-induced cell death in mouse hepatocytes assessed cell survival rate at 50 uM administered before 30 mins of TNFalpha challenge measured after 18 hrs by MTT assay
Summary of the method: (§1)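 Primary mouse hepatocytes, isolated by collagenase perfusion, were cultured in William's E medium with 10% calf serum, dexamethasone and insulin at 1.5×10^4 cells/well. TNF-α (100 ng/mL) was added 30 min later. Viability was read by MTT after 18 h. Values are mean ± SD, n = 4 (normal and control n = 8), with Student's t-test versus control.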

Hepatocyte [2] = test: Hepatoprotective activity in mouse hepatocytes assessed protection against D-galactosamine/TNFalpha-induced cell death at 100 uM administered before 30 mins of TNFalpha challenge measured after 18 hrs; summary of the method: as §1
Hepatocyte [3] = test: Hepatoprotective activity in mouse hepatocytes assessed protection against D-galactosamine/TNFalpha-induced cell death at 200 uM administered before 30 mins of TNFalpha challenge measured after 18 hrs; summary of the method: as §1
Hepatocyte [4] = test: Hepatoprotective activity in mouse hepatocytes assessed protection against D-galactosamine/TNFalpha-induced cell death at 50 uM administered before 30 mins of TNFalpha challenge measured after 18 hrs; summary of the method: as §1
Hepatocyte [5] = test: Hepatoprotective activity in mouse hepatocytes assessed inhibition of D-galactosamine/TNFalpha-induced cell death dosed administered before 30 mins of TNFalpha challenge measured after 18 hrs; summary of the method: as §1
Hepatocyte [6] = test: Hepatoprotective activity in mouse hepatocytes assessed inhibition of D-galactosamine/TNFalpha-induced cell death at 100 uM administered before 30 mins of TNFalpha challenge measured after 18 hrs; summary of the method: as §1
Hepatocyte [7] = test: Hepatoprotective activity in mouse hepatocytes assessed inhibition of D-galactosamine/TNFalpha-induced cell death at 200 uM administered before 30 mins of TNFalpha challenge measured after 18 hrs; summary of the method: as §1
Hepatocyte [8] = test: Hepatoprotective activity in mouse hepatocytes assessed inhibition of D-galactosamine/TNFalpha-induced cell death at 50 uM administered before 30 mins of TNFalpha challenge measured after 18 hrs; summary of the method: as §1
Hepatocyte [9] = test: Hepatoprotective activity against D-galactosamine/TNFalpha-induced cell death in mouse hepatocytes assessed cell survival rate at 100 uM administered before 30 mins of TNFalpha challenge measured after 18 hrs by MTT assay; summary of the method: as §1
Hepatocyte [10] = test: Hepatoprotective activity against D-galactosamine/TNFalpha-induced cell death in mouse hepatocytes assessed cell survival rate at 200 uM administered before 30 mins of TNFalpha challenge measured after 18 hrs by MTT assay; summary of the method: as §1

Compound | Survival (Hepatocyte [1]) [%] | Activity (Hepatocyte [2]) [%] | Activity (Hepatocyte [3]) [%] | Activity (Hepatocyte [4]) [%] | IC50 (Hepatocyte [5]) [µM] | inhibition (INH) (Hepatocyte [6]) [%] | inhibition (INH) (Hepatocyte [7]) [%] | inhibition (INH) (Hepatocyte [8]) [%] | Survival (Hepatocyte [9]) [%] | Survival (Hepatocyte [10]) [%]
CC1(C)[C@@H](O[C@H]2O[C@H](C(=O)O)[C@@H](O)[C@H](O)[C@H]2O[C@@H]2O[C@H](C(=O)O)[C@@H](O)[C@H](O)[C@H]2O)CC[C@]2(C)[C@H]3C(=O)C=C4[C@@H]5C[C@@](C)(C(=O)O)CC[C@]5(C)CC[C@@]4(C)[C@]3(C)CC[C@@H]12 [GLYCYRRHIZIN] | 33 | 4.8 | 8.7 | 1 | > 200 | 11.1 | 20.3 | 11 | 33.4 | 36.2
CC(C)=CCC[C@](C)(O[C@@H]1O[C@H](CO)[C@@H](O)[C@H](O)[C@H]1O)[C@H]1CC[C@]2(C)[C@@H]1[C@H](O)C[C@@H]1[C@@]3(C)CC[C@H](O)C(C)(C)[C@@H]3[C@@H](O[C@@H]3O[C@H](CO)[C@@H](O)[C@H](O)[C@H]3O)C[C@]12C [GINSENOSIDE RG1] | 41.6 | 17.3 | 26.2 | 16.7 | 111 | 40.6 | 61.4 | 39.3 | 42 | 48.3
CC(C)(O)[C@@H]1CC[C@@](C)([C@H]2CC[C@]3(C)[C@@H]2[C@H](O)C[C@@H]2[C@@]4(C)CC[C@H](O)C(C)(C)[C@@H]4[C@@H](O[C@@H]4O[C@H](CO)[C@@H](O)[C@H](O)[C@H]4O[C@@H]4OC[C@@H](O)[C@H](O)[C@H]4O)C[C@]23C)O1 [MAJONOSIDE R2] | 41.1 | 19.3 | 35.5 | 16 | 82.4 | 55.2 | 83.3 | 37.5 | 46.4 | 54.8
CC(=O)OC[C@H]1O[C@@H](O[C@H]2C[C@]3(C)[C@H](C[C@@H](O)[C@@H]4[C@@H]([C@]5(C)CC[C@@H](C(C)(C)O)O5)CC[C@]43C)[C@@]3(C)CC[C@H](O)C(C)(C)[C@H]23)[C@H](O[C@@H]2OC[C@@H](O)[C@H](O)[C@H]2O)[C@@H](O)[C@@H]1O [GINSENOSIDE R2] | 43.2 | 31.1 | 61.3 | 19 | 63.2 | 72.9 | 143.8 | 44.7 | 51.7 | 72.9
CC(C)(O)[C@@H]1CC[C@@](C)([C@H]2CC[C@]3(C)[C@@H]2[C@H](O)C[C@@H]2[C@@]4(C)CC[C@H](O)C(C)(C)[C@@H]4[C@@H](O)C[C@]23C)O1 [PROTOPANAXATRIOL OXIDE II] | 40.2 | 22.2 | 92.2 | 17.9 | 74 | 51.7 | 209.9 | 34.5 | 45.3 | 92.6
CO[C@@](C)(CCC=C(C)C)[C@H]1CC[C@]2(C)[C@@H]1[C@H](O)C[C@@H]1[C@@]3(C)CC[C@H](O)C(C)(C)[C@@H]3[C@@H](O[C@@H]3O[C@H](CO)[C@@H](O)[C@H](O)[C@H]3O)C[C@]12C [GINSENOSIDE RH5] | 36.9 | – | – | 13.1 | – | 27.9 | -24 | 23.5 | – | –
CC(C)(O)[C@@H]1CC[C@@](C)([C@H]2CC[C@]3(C)[C@@H]2[C@H](O)C[C@@H]2[C@@]4(C)CC[C@H](O)C(C)(C)[C@@H]4[C@@H](O[C@@H]4O[C@H](CO)[C@@H](O)[C@H](O)[C@H]4O)C[C@]23C)O1 | 39.4 | 26.8 | 39 | 13.6 | 74.8 | 62.8 | 91.5 | 31.8 | 48.7 | 57.2
CC(C)=CCC[C@](C)(O[C@@H]1O[C@H](CO[C@@H]2OC[C@H](O)[C@H](O)[C@H]2O)[C@@H](O)[C@H](O)[C@H]1O)[C@H]1CC[C@]2(C)[C@@H]1[C@H](O)C[C@@H]1[C@@]3(C)CC[C@H](O[C@@H]4O[C@H](CO)[C@@H](O)[C@H](O)[C@H]4O[C@@H]4O[C@H](CO)[C@@H](O)[C@H](O)[C@H]4O)C(C)(C)[C@@H]3CC[C@]12C [GINSENOSIDE RB2] | 36.7 | 21 | 43.3 | 7.6 | 105 | 48.8 | 100.8 | 22.1 | 44.7 | 60.3
CC(C)=CCC[C@](C)(O[C@@H]1O[C@H](CO[C@@H]2O[C@@H](CO)[C@H](O)[C@H]2O)[C@@H](O)[C@H](O)[C@H]1O)[C@H]1CC[C@]2(C)[C@@H]1[C@H](O)C[C@@H]1[C@@]3(C)CC[C@H](O[C@@H]4O[C@H](CO)[C@@H](O)[C@H](O)[C@H]4O[C@@H]4O[C@H](CO)[C@@H](O)[C@H](O)[C@H]4O)C(C)(C)[C@@H]3CC[C@]12C [GINSENOSIDE RC] | 32.1 | 1.9 | – | 3.2 | – | 4.4 | -11.3 | 6.7 | 31.4 | 26.7
CC(C)=CC/C=C(\C)[C@H]1CC[C@]2(C)[C@@H]1[C@H](O)C[C@@H]1[C@@]3(C)CC[C@H](O)C(C)(C)[C@@H]3[C@@H](O[C@@H]3O[C@H](CO)[C@@H](O)[C@H](O)[C@H]3O)C[C@]12C [GINSENOSIDE RH4] | 34 | 24.8 | 35.1 | 8 | 97 | 50.6 | 67.1 | 13.7 | 45 | 50
CC(C)=CCC[C@](C)(O[C@@H]1O[C@H](CO)[C@@H](O)[C@H](O)[C@H]1O)[C@H]1CC[C@]2(C)[C@@H]1[C@H](O)C[C@@H]1[C@@]3(C)CC[C@H](O[C@@H]4O[C@H](CO)[C@@H](O)[C@H](O)[C@H]4O[C@@H]4O[C@H](CO)[C@@H](O)[C@H](O)[C@H]4O)C(C)(C)[C@@H]3CC[C@]12C [GINSENOSIDE RD] | 35.3 | 8.4 | 16.8 | 7.4 | – | 19.5 | 39.1 | 17.5 | 35.9 | 41.8
C=C(C)C(=O)CC[C@](C)(O[C@@H]1O[C@H](CO)[C@@H](O)[C@H](O)[C@H]1O)[C@H]1CC[C@]2(C)[C@@H]1[C@H](O)C[C@@H]1[C@@]3(C)CC[C@H](O)C(C)(C)[C@@H]3[C@@H](O[C@@H]3O[C@H](CO)[C@@H](O)[C@H](O)[C@H]3O)C[C@]12C | 35.6 | 12 | 20.5 | 8.2 | – | 28.3 | 48.2 | 19.2 | 38.4 | 44.3
CC1(C)O[C@](C)([C@H]2CC[C@]3(C)[C@@H]2[C@H](O)C[C@@H]2[C@@]4(C)CC[C@H](O)C(C)(C)[C@@H]4[C@@H](O[C@@H]4O[C@H](CO)[C@@H](O)[C@H](O)[C@H]4O)C[C@]23C)CC[C@H]1O [GINSENOSIDE R10] | 41.1 | 12 | 7.6 | 16 | – | 28 | 17.8 | 37.6 | 38.3 | 35.2
CC(C)=CCC[C@](C)(O[C@@H]1O[C@H](CO[C@@H]2O[C@H](CO)[C@@H](O)[C@H](O)[C@H]2O)[C@@H](O)[C@H](O)[C@H]1O)[C@H]1CC[C@]2(C)[C@@H]1[C@H](O)C[C@@H]1[C@@]3(C)CC[C@H](O[C@@H]4O[C@H](CO)[C@@H](O)[C@H](O)[C@H]4O[C@@H]4O[C@H](CO)[C@@H](O)[C@H](O)[C@H]4O)C(C)(C)[C@@H]3CC[C@]12C [GINSENOSIDE RB1] | 34.4 | 8.5 | 13.7 | 6 | – | 19.8 | 31.9 | 14.3 | 36 | 39.6
